In general, IC50 refers to the midpoint of a concentration-inhibition curve. Low values mean higher potency, high ones lower potency.

Data on 14 compounds can be found in ChEMBL document CHEMBL4706571, “Structure-activity relationship study of tryptophan-based butyrylcholinesterase inhibitors” (Eur J Med Chem, 2020).

The source made the active and inactive calls.

Series [1] deals with Cholinesterase (Homo sapiens, UniProt P06276). Description: Inhibition of human BChE using butyrylthiocholineiodide as substrate measured for 5 mins by Ellman's method. The method, boiled down: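 Human BChE at about 1 nM was preincubated for 5 min at 20 °C with compound and Ellman's reagent in 0.1 M phosphate buffer, pH 8.0, with 1% final DMSO. The reaction was started with butyrylthiocholine iodide and A412 read for 1 min from initial rates. Activity was corrected by an enzyme-free buffer blank. IC50 was fitted from at least seven concentrations.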
Background: Ellman's reagent forms a yellow product with free thiols.

Series [2] addresses Acetylcholinesterase (Homo sapiens, UniProt P22303). Description: Inhibition of human AChE using acetylthiocholine iodide as substrate measured for 5 mins by Ellman's method. The method, boiled down:
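Human AChE at about 50 pM was preincubated for 5 min at 20 °C with compound (DMSO stock) and Ellman's reagent in 0.1 M phosphate buffer, pH 8.0, with 1% final DMSO. Acetylthiocholine iodide was then added and A412 followed for 1 min. Residual activity = (vi − b)/(vo − b), with b a blank lacking enzyme. IC50 used at least seven concentrations.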

A short description of series [3]: Neurotoxicity in mouse assessed as effect in locomotor activity at 30 mg/kg, ip measured up to 60 mins by rotarod test. It is filed as toxicity, organism-based. The following applies: in vivo, 1 h. The method, boiled down:
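Mice trained 3 consecutive days on rotarod (2 cm rod, 18 rpm); 24 h later dosed i.p. with 30 mg/kg in 1% Tween 80 or vehicle, tested after 60 min at 6, 18 and 24 rpm. Motor impairment defined as failure to stay on for 60 s; expressed as mean time on rod.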
For orientation: The rotarod test checks motor coordination on a turning rod.

Series [4] relates to Mus musculus. Description: Cognitive enhancing effect in intraperitoneally dosed C57BL/6J mouse model of scopolamine-induced memory impairment assessed as enhancement of short-term memory retrieval by measuring latency time to find former escape box location in acquisition phase measured on day 5 by Barnes maze test. The series is classed as functional, organism-based. The method, boiled down:
(§1)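 C57BL/6J mice, Barnes maze: scopolamine 1 mg/kg s.c. 30 min before first daily trial; compound in 1% Tween 80 i.p. 60 min before, daily during 4-day acquisition (four trials/day, 15-min intervals). Drug-off probe day 5 (short-term) and day 12 (long-term): escape box removed, 90 s exploration, latency to former box location and primary errors recorded. n = 7–9; one-way ANOVA, Dunnett's.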

For series [5], the system named is Mus musculus. Description: Cognitive enhancing effect in intraperitoneally dosed C57BL/6J mouse model of scopolamine-induced memory impairment assessed as enhancement of learning abilities and working memory by measuring escape latency time to reach target in acquisition phase measured on day 5 by Barnes maze test. The series is classed as functional, organism-based. The method, boiled down: as §1

Series [6] has as its system Mus musculus. In words: Cognitive enhancing effect in intraperitoneally dosed C57BL/6J mouse model of scopolamine-induced memory impairment assessed as enhancement of long-term memory retrieval by measuring latency time to find former escape box location in acquisition phase measured on day 12 by Barnes maze test. It is filed as functional, organism-based. The method, boiled down:
as §1

Series [7] deals with Mus musculus. In words: Cognitive enhancing effect in C57BL/6J mouse model of scopolamine-induced memory impairment model assessed as escape latency time at 10 to 30 mg/kg, ip administered for 7 days and 60 mins before trail by Morris water maze test relative to control. It is filed as functional, organism-based. The following applies: dose 10-30 mg/kg, time 7.0 day.
Series [8] deals with Mus musculus. Description: Anti-amnesic activity in CD-1 mouse model of scopolamine-induced memory impairment assessed as step-through latency time to enter dark compartment in retention trail on day 2 at 10 to 30 mg/kg, ip administered 60 mins before trail by passive avoidance test. The series is classed as functional, organism-based. The conditions noted are these: dose 10-30 mg/kg. The method, boiled down:
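CD-1 mice, passive avoidance: scopolamine 1 mg/kg s.c. in 0.9% saline 30 min before trial; test article suspended in 1% Tween 80, i.p. 60 min before trial (controls 1% Tween 80 i.p.). Acquisition trial: 30 s in lit compartment, gate opened, step-through latency to dark chamber recorded; retention trial 24 h later. n = 8–9.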

Sequence of Cholinesterase (P06276 whole entry): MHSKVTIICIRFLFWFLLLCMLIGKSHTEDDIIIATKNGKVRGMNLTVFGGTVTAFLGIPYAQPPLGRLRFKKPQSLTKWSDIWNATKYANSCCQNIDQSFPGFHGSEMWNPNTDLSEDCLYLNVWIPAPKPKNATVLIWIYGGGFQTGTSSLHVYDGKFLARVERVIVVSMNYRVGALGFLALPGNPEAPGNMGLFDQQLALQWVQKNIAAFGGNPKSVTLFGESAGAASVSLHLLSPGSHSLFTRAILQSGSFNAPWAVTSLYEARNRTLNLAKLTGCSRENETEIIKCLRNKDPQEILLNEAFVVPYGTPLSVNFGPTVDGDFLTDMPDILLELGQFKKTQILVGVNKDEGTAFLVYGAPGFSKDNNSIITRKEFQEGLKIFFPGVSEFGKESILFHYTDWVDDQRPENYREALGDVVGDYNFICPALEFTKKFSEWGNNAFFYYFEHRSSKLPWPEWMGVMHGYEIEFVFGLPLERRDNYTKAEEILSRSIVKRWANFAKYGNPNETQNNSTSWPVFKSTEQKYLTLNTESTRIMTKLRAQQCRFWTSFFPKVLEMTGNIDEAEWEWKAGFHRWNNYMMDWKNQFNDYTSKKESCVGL
Sequence of Acetylcholinesterase (P22303 whole entry): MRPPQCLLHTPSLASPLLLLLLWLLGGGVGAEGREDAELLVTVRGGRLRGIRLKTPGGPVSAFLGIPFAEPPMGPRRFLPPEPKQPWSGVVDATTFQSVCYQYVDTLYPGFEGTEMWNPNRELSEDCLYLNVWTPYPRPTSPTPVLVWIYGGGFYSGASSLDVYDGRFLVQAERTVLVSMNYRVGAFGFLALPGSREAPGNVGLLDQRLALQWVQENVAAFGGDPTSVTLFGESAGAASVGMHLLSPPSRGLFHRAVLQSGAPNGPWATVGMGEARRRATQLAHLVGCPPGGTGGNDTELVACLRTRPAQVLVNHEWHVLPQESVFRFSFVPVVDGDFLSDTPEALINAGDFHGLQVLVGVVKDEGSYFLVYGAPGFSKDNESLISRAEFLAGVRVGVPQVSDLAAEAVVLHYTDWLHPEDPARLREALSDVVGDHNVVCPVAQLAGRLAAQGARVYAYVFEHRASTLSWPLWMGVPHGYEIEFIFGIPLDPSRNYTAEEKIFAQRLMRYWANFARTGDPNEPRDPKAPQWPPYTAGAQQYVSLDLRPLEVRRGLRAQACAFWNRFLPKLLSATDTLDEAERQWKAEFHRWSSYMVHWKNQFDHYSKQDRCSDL

`CCCCN[C@@H](Cc1c[nH]c2ccccc12)C(=O)NCCC1CCCC(c2ccccc2)C1` (mixture of isomers) gave an IC50 in series [1] of 6.6 nM.
Regarding `CCCCN[C@@H](Cc1ccccc1)C(=O)NCCC1CCCCCC1`, the 50% inhibitory concentration (IC50) in series [1] amounted to 609 nM.
The same measure, in the same setting: as for `CCCCN[C@@H](Cc1c[nH]c2ccccc12)C(=O)NCCC1CCN(CCc2ccccc2)CC1`, the figure is 3.8 nM.
Regarding `CCCCN(CCCC)[C@@H](Cc1c[nH]c2ccccc12)C(=O)N1CCC(Cc2ccccc2)CC1`, in series [1], it took 76 nM to reach half-maximal inhibition (IC50).
The same measure, in the same setting: as for `CCCCN[C@@H](Cc1c[nH]c2ccccc12)C(=O)NCCC1CCCN(Cc2ccccc2)C1` (mixture of isomers), the figure is 9 nM; as for `CCCCN[C@@H](Cc1c[nH]c2ccccc12)C(=O)NCCC1CCCN(Cc2c(F)c(F)cc(F)c2F)CC1` (mixture of isomers), 5.9 nM.
In turn, `CCCCN[C@@H](Cc1c[nH]c2ccccc12)C(=O)NCCC1CCCN(Cc2ccc(OC)cc2)CC1` (mixture of isomers) came in with a 50% inhibitory concentration (IC50) in series [1] of 100 nM.
In the case of `CCCCN[C@@H](Cc1c[nH]c2ccccc12)C(=O)NCCC1CCN(Cc2ccccc2)CC1`, the IC50 was 2 nM in series [1] and 25400 nM in series [2].
In the same order, the values of `CCCCN[C@@H](Cc1c[nH]c2ccccc12)C(=O)NCCC1CCCN(Cc2ccccc2)CC1` (mixture of isomers) are 2.8 nM and 16000 nM.
Regarding `CCCCN[C@@H](Cc1c[nH]c2ccccc12)C(=O)NCCC1CCN(c2ccccc2)CC1`, in series [1], the IC50 was 5.6 nM.
Same read-out and setting: the value for `CCCCN[C@@H](Cc1c[nH]c2ccccc12)C(=O)N1CCCC1c1ccccc1` (stereo partly drawn) was 990 nM; that for `CCCCN[C@@H](CC(C)C)C(=O)NCCC1CCCCCC1` was 36300 nM.
Turning to `CCCCN[C@@H](Cc1c[nH]c2ccccc12)C(=O)NCCC1CCCCCC1`, the Activity result in series [3] is on record as “Non-Toxic”. Also, the outcome in series [4], in series [5], in series [7] and in series [8] was inactive. The compound further returned a concentration for half-maximal inhibition (IC50) in series [1] of 22 nM. Moreover, the result in series [6] was Active.
For `CCCCN[C@@H](Cc1c[nH]c2ccccc12)C(=O)NCCC1CCN(CC2CCN(C)CC2)CC1`, the IC50 in series [1] amounted to 6600 nM; in series [2], 29700 nM.
